Drawing on ChEMBL document CHEMBL1125497, “Synthesis and anticonvulsant activity of enaminones” (J Med Chem, 1992), this text covers Activity, TPE and Reduction for two compounds.

Assay [1] is described as follows: Antiepileptic activity in male CF1 mice 2 hr after oral administration measured in neurological toxicity (Tox) test at a dose of 50 mg/kg (no. of animals treated /protected); activity value is 0/4. The assay is classed as functional, Mus musculus.
Assay [2] is described as follows: Antiepileptic activity in male CF1 mice 4 hr after administration measured in subcutaneous pentylenetetrazole (scMet) test at a dose of 100 mg/kg; activity value is 0/1. The assay is classed as functional, Mus musculus.
Assay [3] can be described thus: Antiepileptic activity in male CF1 mice 0.25 hr after oral administration measured in maximum electroshock seizure(MES) test at a dose of 50 mg/kg (no. of animals treated /protected); activity value is 2/4. Type of assay: functional, Mus musculus.
Assay [4] in a line: Time of peak anticonvulsant effect in CF1 MICE after po administration. Type of assay: functional, Mus musculus. An outline of the steps: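 Male CF1 mice (ca. 24–34 g), compound in 0.5% methylcellulose suspension given ip or po; time (h) at which MES protection (against tonic hind limb extension) peaked was recorded and used for ED50 determination.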
The nature of assay [5]: Antiepileptic activity in male CF1 mice 1 hr after oral administration measured in neurological toxicity (Tox) test at a dose of 50 mg/kg (no. of animals treated /protected); activity value is 0/4. The assay is classed as functional, Mus musculus.
A short description of assay [6]: Antiepileptic activity in male CF1 mice 0.5 hr after oral administration measured in maximum electroshock seizure(MES) test at a dose of 50 mg/kg (no. of animals treated /protected); activity value is 4/4. Type of assay: functional, Mus musculus.
For assay [7], the system named is Rattus norvegicus. Description: Per oral dose (60 mg/Kg) reducing rat corneal kindling 0.5 hr after administration. The assay is classed as functional. An outline of the steps: (§1)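 Sprague-Dawley rats (85–95 g initial) were kindled with 4 s, 8 mA corneal stimulations (butacaine anesthesia) to 10 consecutive stage 5 seizures. After a vehicle shock and a 2-day shock-free period, test drug was given ip or po and a single shock applied at time of peak effect. Seizures were scored on a modified Racine 0–5 scale. ED50 is the dose reducing severity by 50% (Litchfield–Wilcoxon).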

A short description of assay [8]: Antiepileptic activity in male CF1 mice 30 min after administration measured in neurological toxicity (Tox) test at a dose of 100 mg/kg (no. of animals treated /protected); activity value is 0/8. The assay is classed as functional, Mus musculus.
The nature of assay [9]: Antiepileptic activity in male CF1 mice 30 min after administration measured in maximum electroshock seizure(MES) test at a dose of 100 mg/kg (no. of animals treated /protected); activity value is 3/3. The assay is classed as functional, Mus musculus.
The subject of assay [10] is Rattus norvegicus. Description: Per oral dose (40 mg/Kg) reducing rat corneal kindling 0.5 hr after administration. The assay is classed as functional. An outline of the steps: as §1
Assay [11] deals with Rattus norvegicus. As to the kind of experiment: Per oral dose (20 mg/Kg) reducing rat corneal kindling 0.5 hr after administration. The assay is classed as functional. An outline of the steps: as §1
Assay [12] can be described thus: Antiepileptic activity in male CF1 mice 4 hr after oral administration measured in maximum electroshock seizure(MES) test at a dose of 10 mg/kg (no. of animals treated /protected); activity value is 3/4. The assay is classed as functional, Mus musculus.
A short description of assay [13]: Antiepileptic activity in male CF1 mice 0.5 hr after oral administration measured in maximum electroshock seizure(MES) test at a dose of 10 mg/kg (no. of animals treated /protected); activity value is 4/4. Type of assay: functional, Mus musculus.
Assay [14] can be described thus: Antiepileptic activity in male CF1 mice 0.5 hr after oral administration measured in neurological toxicity (Tox) test at a dose of 10 mg/kg (no. of animals treated /protected); activity value is 0/4. The assay is classed as functional, Mus musculus.
The nature of assay [15]: Antiepileptic activity in male CF1 mice 1 hr after oral administration measured in maximum electroshock seizure(MES) test at a dose of 10 mg/kg; activity value is 4/4. The assay is classed as functional, Mus musculus.

With `COC(=O)C1C(=O)C=C(NCc2ccccc2)CC1C` (stereo not given), the Activity in [1] is reported as 0; in assay [2] it was 0; in assay [3] it was 2; in assay [5], 0; in assay [6], 4; in assay [8], 0. This compound also showed a TPE in [4] of 0.5 h. The compound further displayed a Reduction in the assay on Rattus norvegicus [7] of 40%.
With `COC(=O)C1C(=O)C=C(Nc2ccc(Cl)cc2)CC1C` (stereo not given), the Activity is reported as 3 in assay [9]; 3 in assay [12]; 4 in [13]; 0 in [14]; 4 in assay [15]. Also, the Reduction was found to be 49% in the assay with Rattus norvegicus [10] and 40% in the assay on Rattus norvegicus [11].
